Test results published in ChEMBL document CHEMBL1156177, “Conjugates of plumbagin and phenyl-2-amino-1-thioglucoside inhibit MshB, a deacetylase involved in the biosynthesis of mycothiol” (Bioorg Med Chem, 2010).

T1: 1D-myo-inositol 2-acetamido-2-deoxy-alpha-D-glucopyranoside deacetylase (Mycobacterium tuberculosis) (UniProt P9WJN3)
T1 sequence (whole entry): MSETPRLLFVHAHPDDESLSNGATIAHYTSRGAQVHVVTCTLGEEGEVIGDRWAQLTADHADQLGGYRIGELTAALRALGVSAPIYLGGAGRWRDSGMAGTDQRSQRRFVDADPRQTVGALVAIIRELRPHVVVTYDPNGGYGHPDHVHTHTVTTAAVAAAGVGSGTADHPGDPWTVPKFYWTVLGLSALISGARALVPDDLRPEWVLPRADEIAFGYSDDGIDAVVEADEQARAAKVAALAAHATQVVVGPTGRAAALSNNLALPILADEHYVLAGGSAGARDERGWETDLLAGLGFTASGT

T2: 1D-myo-inositol 2-acetamido-2-deoxy-alpha-D-glucopyranoside deacetylase (Mycobacterium tuberculosis, UniProt P9WJN3)
T2 sequence (P9WJN3 whole entry): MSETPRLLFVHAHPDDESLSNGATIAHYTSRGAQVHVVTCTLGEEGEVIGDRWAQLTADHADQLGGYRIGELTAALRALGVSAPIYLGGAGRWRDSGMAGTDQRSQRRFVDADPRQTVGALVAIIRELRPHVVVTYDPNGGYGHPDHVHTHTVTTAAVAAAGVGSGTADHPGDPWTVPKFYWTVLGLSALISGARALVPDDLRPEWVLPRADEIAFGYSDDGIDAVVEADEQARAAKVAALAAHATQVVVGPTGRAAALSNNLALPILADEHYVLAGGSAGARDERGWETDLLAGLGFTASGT


How the values were obtained:
[1] = biological target: T1, 1D-myo-inositol 2-acetamido-2-deoxy-alpha-D-glucopyranoside deacetylase (Mycobacterium tuberculosis); test: Inhibition of Mycobacterium tuberculosis MshB expressed in Escherichia coli BL21 at 500 uM after 10 mins by HPLC analysis
Summary of the method: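 Recombinant MshB (E. coli BL21(DE3) pLysS, purified) assayed with GlcNAc-Ins and inhibitor, each at 500 μM, in 40 μl with 1.0 μmol Na-Hepes pH 7.5, 1.0 μmol NaCl, 3.26 μg MshB; 10 min at 37 °C; stopped with acetonitrile/TFA, 60 °C 10 min; GlcN-Ins measured by C-18 hplc as AccQ-Fluor derivative; percent inhibition.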

[2] = system: Mycolicibacterium smegmatis; test: Inhibition of Mycobacterium smegmatis Mca at 250 uM after 10 mins by HPLC analysis
Summary of the method: (§1)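 Native Mca purified from M. smegmatis by (NH4)2SO4 cut (15–50%), DEAE, hydroxyapatite and size-exclusion HPLC. 8.0 nmol of the bimane substrate MSmB and 8.0 nmol inhibitor (250 µM each) in Na-Hepes pH 7.5 with NaCl, 40 µl final volume, run 10 min at 37 °C. Stopped with acetonitrile/TFA and 60 °C for 10 min. Product read by C-18 HPLC with fluorescence detection (ex 396/em 482 nm).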

[3] = biological target: T1, 1D-myo-inositol 2-acetamido-2-deoxy-alpha-D-glucopyranoside deacetylase (Mycobacterium tuberculosis); test: Activity at Mycobacterium tuberculosis MshB expressed in Escherichia coli BL21 at 250 uM assessed per mg of protein by HPLC analysis
Summary of the method: (§2)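 Recombinant MshB from E. coli BL21(DE3) pLysS (IPTG 0.4 mM, 18 °C) purified by DEAE, Zn-IMAC and gel filtration. Substrates (GlcNAc glycosides, 250 μM for single-point comparison) incubated with 8.15 μg MshB, 1 μmol NaCl, 1 μmol Hepes pH 7.5 in 40 μl, 10 min, 37 °C; product quantified by C-18 hplc (UV for phenyl aglycons, dansylated for cyclohexyl) against complete-cleavage calibration curves.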

[4] = system: Mycolicibacterium smegmatis; test: Activity at Mycobacterium smegmatis Mca by HPLC analysis; summary of the method: as §1
[5] = biological target: T1, 1D-myo-inositol 2-acetamido-2-deoxy-alpha-D-glucopyranoside deacetylase (Mycobacterium tuberculosis); test: Ratio of Kcat to Km for Mycobacterium tuberculosis MshB
Summary of the method: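 GlcNAc-Ins varied 50–2000 μM with 3.26 μg purified recombinant MshB, 1.0 μmol Na-Hepes pH 7.5, 1.0 μmol NaCl in 40 μl, 10 min at 37 °C; GlcN-Ins quantified by hplc as AccQ-Fluor derivative.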

[6] = biological target: T2, 1D-myo-inositol 2-acetamido-2-deoxy-alpha-D-glucopyranoside deacetylase; test: Inhibition of Mycobacterium tuberculosis MshB expressed in Escherichia coli BL21 after 10 mins by HPLC analysis
[7] = substrate: CC(=O)N[C@H]1[C@@H](O[C@@H]2[C@H](O)[C@H](O)[C@@H](O)[C@H](O)[C@H]2O)O[C@H](CO)[C@@H](O)[C@@H]1O; test: (§3) Activity at Mycobacterium tuberculosis MshB expressed in Escherichia coli BL21 by HPLC analysis; summary of the method: as §2
[8] = substrate: CC(=O)N[C@@H]1[C@@H](O)[C@H](O)[C@@H](CO)O[C@@H]1Sc1ccccc1; test: as §3; summary of the method: as §2
[9] = substrate: CC(=O)N[C@H]1[C@@H](O[C@@H]2[C@H](O)[C@H](O)[C@@H](O)[C@H](O)[C@H]2O)O[C@H](CO)[C@@H](O)[C@@H]1O; test: (§4) Activity at Mycobacterium tuberculosis MshB expressed in Escherichia coli BL21 assessed per mg of protein by HPLC analysis; summary of the method: as §2
[10] = substrate: CC(=O)N[C@@H]1[C@@H](O)[C@H](O)[C@@H](CO)O[C@@H]1Sc1ccccc1; test: as §4; summary of the method: as §2

Row | Molecule | inhibition [1] | inhibition [2] | other results
1 | O=C(Nc1ccccc1)N[C@@H]1[C@@H](O)[C@H](O)[C@@H](CO)O[C@@H]1SC1CCCCC1 | 17% | 15% | 
2 | CC(=O)N[C@H]1[C@@H](OC2CCCCC2)O[C@H](CO)[C@@H](O)[C@@H]1O |  |  | Activity [3]: 6.07 nmol/min/mg
3 | OC[C@H]1O[C@H](OC2CCCCC2)[C@H](CC2CO2)[C@@H](O)[C@@H]1O (stereo partly drawn) | 19.7% | 19.4% | 
4 | C=CC[C@H]1[C@@H](OC2CCCCC2)O[C@H](CO)[C@@H](O)[C@@H]1O | 0% | 73.8% | 
5 | OC[C@H]1O[C@H](OC2CCCCC2)[C@@H]2CC(O)CO[C@H]2[C@@H]1O (stereo partly drawn) | 6.6% | 35% | 
6 | CC(=O)N[C@@H](CSSc1ccc2cc(O)ccc2c1)C(=O)NC1[C@@H](OC2[C@H](O)[C@H](O)C(O)[C@@H](O)[C@H]2O)O[C@H](CO)[C@@H](O)[C@@H]1O (stereo partly drawn) |  |  | Km [4]: 328 µM
7 | C=CC[C@H]1[C@H](OC2CCCCC2)O[C@H](CO)[C@@H](O)[C@@H]1O | 0% | 9.3% | 
8 | CC(O)C[C@H]1[C@@H](OC2CCCCC2)O[C@H](CO)[C@@H](O)[C@@H]1O (stereo partly drawn) | 11.4% | 20.5% | 
9 | CC(=O)N[C@@H]1[C@@H](O)[C@H](O)[C@@H](CO)O[C@@H]1SC1CCCCC1 |  |  | Activity [3]: 6.11 nmol/min/mg
10 | CC(=O)N[C@H]1[C@@H](O[C@@H]2[C@H](O)[C@H](O)[C@@H](O)[C@H](O)[C@H]2O)O[C@H](CO)[C@@H](O)[C@@H]1O |  |  | Activity [3]: 106 nmol/min/mg; Ratio [5]: 690 M⁻¹ s⁻¹
11 | CC(=O)N[C@@H]1[C@@H](O)[C@H](O)[C@@H](CO)O[C@H]1SCc1ccccc1 | 13.3% | 0% | 
12 | N[C@@H]1[C@@H](O)[C@H](O)[C@@H](CO)O[C@@H]1Sc1ccccc1 | 6.1% | 17% | 
13 | CO[C@H]1OCC(S[C@H]2O[C@H](CO)[C@@H](O)[C@H](O)[C@H]2NC(C)=O)C[C@H]1O (stereo partly drawn) | 0% | 27% | 
14 | O=C(CCl)N[C@@H]1[C@@H](O)[C@H](O)[C@@H](CO)O[C@@H]1SC1CCCCC1 | 14.9% | 0% | 
15 | CS(=O)(=O)N[C@@H]1[C@@H](O)[C@H](O)[C@@H](CO)O[C@@H]1SC1CCCCC1 | 0% | 0% | 
16 | CC1=C(CCCC(=O)N[C@@H]2[C@@H](O)[C@H](O)[C@@H](CO)O[C@@H]2Sc2ccccc2)C(=O)c2c(O)cccc2C1=O | 81.6% | 37.8% | 
17 | CC(=O)N[C@@H]1[C@@H](O)[C@H](O)[C@@H](CO)O[C@@H]1Sc1ccccc1 |  |  | Activity [3]: 27 nmol/min/mg; Ratio [5]: 69.4 M⁻¹ s⁻¹
18 | CC1=C(CCCCCC(=O)N[C@@H]2[C@@H](O)[C@H](O)[C@@H](CO)O[C@@H]2Sc2ccccc2)C(=O)c2c(O)cccc2C1=O | 94.8% | 44.5% | Ki [6]: 16.8 µM
19 | CCC[C@H]1[C@@H](OC2CCCCC2)O[C@H](CO)[C@@H](O)[C@@H]1O | 0% | 22% | 
20 | CC(=O)N[C@@H]1[C@@H](O)[C@H](O)[C@@H](CO)O[C@@H]1Sc1ccc([N+](=O)[O-])cc1[N+](=O)[O-] | 29.4% | 0% | 
21 | CC(=O)C[C@H]1[C@@H](OC2CCCCC2)O[C@H](CO)[C@@H](O)[C@@H]1O | 6.7% | 17.2% | 
22 | CC(=O)N[C@@H]1[C@@H](O)[C@H](O)[C@@H](CO)O[C@H]1Sc1ccccc1 | 15.1% | 0% | 
23 | CC1=C(CCCCC(=O)N[C@@H]2[C@@H](O)[C@H](O)[C@@H](CO)O[C@@H]2Sc2ccccc2)C(=O)c2c(O)cccc2C1=O | 81.4% | 23.2% | Ki [6]: 94 µM
24 | N[C@@H]1[C@@H](O)[C@H](O)[C@@H](CO)O[C@@H]1SC1CCCCC1 | 16.4% | 0% | 
25 | CC1=C(CCC(=O)N[C@@H]2[C@@H](O)[C@H](O)[C@@H](CO)O[C@@H]2Sc2ccccc2)C(=O)c2c(O)cccc2C1=O | 57.4% | 28.8% | Ki [6]: 167 µM
26 | CC(=N)N[C@@H]1[C@@H](O)[C@H](O)[C@@H](CO)O[C@@H]1SC1CCCCC1 | 0% | 6.8% | 
27 | 1D-myo-inositol 2-acetamido-2-deoxy-alpha-D-glucopyranoside deacetylase (Mycobacterium tuberculosis), P9WJN3 (protein) MSETPRLLFVHAHPDDESLSNGATIAHYTSRGAQVHVVTCTLGEEGEVIGDRWAQLTADHADQLGGYRIGELTAALRALGVSAPIYLGGAGRWRDSGMAGTDQRSQRRFVDADPRQTVGALVAIIRELRPHVVVTYDPNGGYGHPDHVHTHTVTTAAVAAAGVGSGTADHPGDPWTVPKFYWTVLGLSALISGARALVPDDLRPEWVLPRADEIAFGYSDDGIDAVVEADEQARAAKVAALAAHATQVVVGPTGRAAALSNNLALPILADEHYVLAGGSAGARDERGWETDLLAGLGFTASGT |  |  | Km [7]: 348 µM; kcat [7]: 0.24 s⁻¹; Km [8]: 1700 µM; kcat [8]: 0.12 s⁻¹; Vmax [9]: 437 nmol/min/mg; Vmax [10]: 214 nmol/min/mg
